Compounds with a hit are over-represented: about 2.9% of the library has one in this group of screens.
H9c2 TAG inh – inhibitors of triacylglycerol accumulation, primary screen, cell-based, uHTS, fluorescence, H9c2 | H9c2 cells, Nile Red lipid (TAG) fluorescence; cells loaded with 200 µM oleic acid | inhibition, % at 12.5 µM | hit rate 0.66% among 230,000;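 active = pattern-corrected inhibition of lipid staining of at least 50% with the nuclear-stain viability signal not falling by more than 50%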;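 note: 0% = DMSO wells and 100% = triacsin C control wells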
iPSC survival up – enhancers of single-cell hiPSC survival, primary screen, ATPlite luminescence. 100% = ROCK inhibitor wells, 0% = DMSO. survival enhancement, % at 20 µM. hit rate 0.044% among 360,000; in the data active = survival enhancement above about 18%;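 note: cells exposed to compounds for 16 hours before the ATP read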
PG9 binder – binders of HIV-1 gp120 antibody PG9, primary screen, biochemical, TR-FRET; TR-FRET gp120-PG9 antibody binding; hit rate 0.43% among 360,000; HIV-1 gp120 / PG9 antibody interaction; inhibition, % at 6.7 µM; in the data active = inhibition above about 8.5%
MIN6 prolif – inducers of MIN6 beta-cell proliferation, primary screen, ATP luminescence, uHTS; MIN6 cells proliferation, ATPlite luminescence, 48 h; cells starved in 0.2% serum; 100% = growth in 10% serum; hit rate 0.29% among 330,000; proliferation, % at 10 µM;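 active = compounds whose signal lies at least 3.5 SD above the mean of all wells on their plate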;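 note: 0% = DMSO-treated cells in low-serum medium and 100% = 10% serum control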
T cruzi repl – inhibitors of intracellular T. cruzi growth, primary screen, luminescence, NIH3T3 host cells | hit rate 1.4% among 300,000 | inhibition, % (test concentration not listed) | T. cruzi beta-gal in NIH3T3, 90 h | AID 1885, 2009;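 active = mean inhibition across valid replicates above about 55%, limit read from the data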;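 note: signal also drops with host cell toxicity which is not excluded here; 0% = plate median of DMSO wells and 100% = zero luminescence signal; higher percent means less beta-gal luminescence so fewer parasites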
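System: mouse NIH/3T3 fibroblasts infected with β-gal-expressing T. cruzi Tulahuen C4 / Input: NIH/3T3 cells, 5,000 per well / Buffer or medium: Low-serum DMEM with 2% FBS / Probe or stimulus: 5000 reporter trypomastigotes per well / Schedule: ≥90 h infection period, 3 h prior cell attachment / Measured by: GalScreen luminescence, 60 min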
Rev-erbA mod – modulators of Rev-erb alpha DNA binding, primary screen, biochemical, FITC-DNA, fluorescence polarization, uHTS; hit rate 0.79% among 370,000; activity, % at 10 µM; Rev-erbα–FITC-DNA binding, 90 min; Nuclear receptor subfamily 1 group D member 1 (Homo sapiens), P20393; AID 1259318, 2017;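 active = activity above about 14%, limit read from the data; passing the limit was not always enough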;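 note: 0% = DMSO wells with 35 nM protein and 100% = DMSO wells with 750 nM protein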
Target sequence (P20393 whole entry, looked up): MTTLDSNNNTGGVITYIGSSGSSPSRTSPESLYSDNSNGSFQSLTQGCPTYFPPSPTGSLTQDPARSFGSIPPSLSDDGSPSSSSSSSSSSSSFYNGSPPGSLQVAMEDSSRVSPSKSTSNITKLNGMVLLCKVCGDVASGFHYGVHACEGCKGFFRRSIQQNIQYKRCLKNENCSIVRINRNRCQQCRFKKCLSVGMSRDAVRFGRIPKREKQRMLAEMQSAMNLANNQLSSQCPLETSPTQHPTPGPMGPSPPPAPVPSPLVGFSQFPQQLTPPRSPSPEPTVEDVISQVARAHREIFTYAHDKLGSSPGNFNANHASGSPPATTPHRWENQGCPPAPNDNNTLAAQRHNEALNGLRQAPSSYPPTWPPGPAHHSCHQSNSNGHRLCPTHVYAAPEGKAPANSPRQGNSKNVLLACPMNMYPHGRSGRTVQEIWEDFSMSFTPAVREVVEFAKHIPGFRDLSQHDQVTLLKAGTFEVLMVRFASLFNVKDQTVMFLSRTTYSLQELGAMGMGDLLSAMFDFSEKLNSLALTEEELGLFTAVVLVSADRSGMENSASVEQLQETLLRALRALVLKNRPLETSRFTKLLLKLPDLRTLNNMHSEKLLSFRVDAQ
NR1D1 mod conf – modulators of Rev-erb alpha DNA binding, confirmation, biochemical, FITC-DNA, fluorescence polarization, single point | activation, % at 25 µM | 90 min | shares compounds with Rev-erbA mod | AID 1259319, 2017 | hit rate 61% among 3,000;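 active = activation at or above a set limit, or at least 3 SD above the negative control mean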;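 note: 0% = 35 nM protein with DMSO and 100% = 750 nM protein high control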
RORg counter – modulation of RORgamma DNA binding, dose response, counter-screen for Rev-erb alpha modulator project, biochemical, fluorescence polarization, FITC-DNA. hit rate 8% among 910. shares compounds with Rev-erbA mod. IC50, µM. purified RORgamma protein-FITC-DNA binding. AID 1259320, 2017;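 active = Compounds whose fitted half-maximal concentration for disrupting protein-DNA binding is below 10 micromolar; the record names Rev-erb in its text, so the target is in doubt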
The depositor's hits bear a star; i = inactive; ? = inconclusive; · = no result shown.

SMILES	H9c2 TAG inh	iPSC survival up	PG9 binder	MIN6 prolif	T cruzi repl	Rev-erbA mod	NR1D1 mod conf	others
C/C(=N\NC(=S)NCc1ccccc1)c1ccccc1	-7.7	-2.1	-2.2	-3.1	-15.9	2.4	·
COC(=O)Cn1c(=NC(=O)c2cccc(OC)c2)sc2cc(OC)ccc21	·	-1.5	0.0	1.7	25.6	31.0*	22.9*
COC(=O)c1cc(-c2ccc(F)c(Cl)c2)c(=O)n2c1CCC2	·	·	·	·	·	-6.5	·
CCOC(=O)c1c(NC(=O)CSc2nc3ccccc3s2)sc(C(C)=O)c1C	·	-0.5	-1.0	-4.3	-1.1	25.3*	42.7*	RORg counter=>40
COc1ccc(NC(=O)c2ccc(NC(=O)CN3CCN(c4ccccc4OC)CC3)cc2)cc1	13.7	-0.3	1.4	·	·	-0.6	·
O=C(CCc1c[nH]c2ccccc12)NCCc1ccc(Cl)cc1	·	1.1	-0.9	-4.8	5.9	37.2*	35.6*	RORg counter=>40
COCCCNC(=O)[C@H](CSCc1ccccc1)N1Cc2ccccc2C1=O	-25.5	-0.3	-0.3	-0.3	-4.8	-0.6	·
CCOC(=O)c1c(NC(=O)CSc2nc3cc(Cl)ccc3s2)sc(C(C)=O)c1C	·	·	-5.6	-5.3	-4.5	65.2*	4.2
CCOC(=O)/C(C#N)=C/Nc1cc(C(=O)OCC)cc2c(OC)c(OC)ccc12	·	-1.0	1.0	-2.2	·	30.8*	-1.9
O=C(/C=C/c1ccc(F)cc1)NC(=S)NNC(=O)c1cnccn1	10.2	-0.2	-0.7	-2.7	?	2.6	·
CCCOc1ccc(C2C(C(=O)c3ccc(C)o3)=C(O)C(=O)N2Cc2ccco2)cc1OCC (stereo unspecified)	-7.8	0.1	7.2	-1.4	-5.3	8.3	·
Cc1ccc(NC(=O)CSc2nc3ccccc3c3nc4ccccc4n23)cc1	·	-1.6	2.8	-2.5	-91.1	57.7*	10.2
CCN(C1CCCCC1)S(=O)(=O)c1ccc(S(=O)(=O)NCCc2ccncc2)cc1	·	-2.6	-1.8	-3.0	?	-0.4	·
CC1=NN(c2ccccc2)C(=O)/C1=C\C=C1/N(C)c2ccccc2C1(C)C	8.2	-0.3	-3.9	-2.7	11.6	79.0*	87.2*	RORg counter=8.63*
O=C(COc1ccc2c(c1)OCO2)Nc1ccccc1F	·	0.1	-1.3	3.4	7.2	-5.3	·
CCC1(C)Cc2ccccc2-c2nc(SCC(N)=O)[nH]c(=O)c21 (stereo unspecified)	·	0.1	-1.1	-1.6	0.7	-0.2	·
CCCCOCCCNC(=S)Nc1ccc(S(=O)(=O)N2CCOCC2)cc1	-3.8	0.2	0.5	-4.5	5.6	8.1	·
O=c1cc(-c2ccccc2Cl)oc2c(NS(=O)(=O)c3cccs3)ccc(O)c12	-7.3	-1.1	0.1	-0.5	11.4	26.9*	33.4*	RORg counter=>40
Cc1ccc(N=Nc2c(C)[nH]n(C(N)=S)c2=O)cc1C	·	-1.8	-3.4	0.0	12.8	0.6	·
O=c1sc(N2CCN(c3ccccc3F)CC2)nc2ccsc12	2.7	-1.8	-2.3	-0.8	17.7	24.0*	13.8*
Cc1ccc(-n2c(N)c(C#N)c(-c3ccccc3)c(C#N)c2=O)cc1	-4.7	-0.6	2.3	-0.6	-3.9	21.6*	61.6*	RORg counter=i
ClCC1CSC(=NC23CC4CC(CC(C4)C2)C3)O1 (stereo unspecified)	8.8	-1.9	0.3	-1.8	4.5	0.5	·
CC(=O)N=c1c(C#N)cc2c(=O)n3ccccc3nc2n1CCCOC(C)C	-3.8	-0.6	-0.9	-0.2	-3.0	-11.1	·
O=C(CCc1c[nH]c2ccccc12)N1CCCCCCC1	-10.4	-0.4	-1.6	7.6	20.6	-6.4	·
CCN1/C(=C/c2ccc3cccc(C)c3[n+]2CC)Sc2ccccc21	·	-4.4	-8.0	-5.6	58.3*	47.8*	70.6*	RORg counter=>40
SMILES	H9c2 TAG inh	iPSC survival up	PG9 binder	MIN6 prolif	T cruzi repl	Rev-erbA mod	NR1D1 mod conf	others
COCCCNC(=O)CN(c1cc(Cl)ccc1OC)S(=O)(=O)c1ccc(C)c([N+](=O)[O-])c1	-8.1	-0.1	-1.1	-1.8	13.2	-1.4	·
CC1=NN(c2ccccc2)C(=O)/C1=C\C=C1\N(C)c2ccccc2C1(C)C	·	-2.3	-3.0	-5.0	25.9	49.4*	54.3*	RORg counter=>40
Cc1cc(NC(=O)C(C)Sc2nc(-c3cccs3)nc3ccccc23)no1 (stereo unspecified)	20.6	0.5	4.8	-4.9	·	41.8*	12.5
O=C(O)CCCC(=O)Nc1ccc(S(=O)(=O)Nc2nccs2)cc1	·	-0.8	-0.8	-0.3	-4.2	-4.5	·
CCC(C)OC(=O)c1cc(C)nc2c(Br)cc(Br)cc12 (stereo unspecified)	-24.3	-0.4	3.8	-5.6	-2.2	46.1*	45.9*	RORg counter=>40
N#Cc1ccc(CSc2nc3sc4c(c3c(=O)n2-c2ccc(Br)cc2)CCCC4)cc1	·	·	·	·	·	23.0*	8.7
COc1cccc(OC)c1-c1nn2c(-c3cc(-c4ccccc4)n[nH]3)nnc2s1	0.4	1.9	-16.6	-1.3	41.0	65.4*	83.1*	RORg counter=>40
CC(=O)Oc1ccc(/C=N/NS(=O)(=O)c2ccc(C)cc2)c(OC(C)=O)c1	·	0.5	-0.1	3.1	-13.1	8.3	·
Cc1cc2cc3c(=O)[nH]c(=O)[nH]c3nc2cc1C	·	·	-0.4	0.5	-5.0	33.1*	40.6*	RORg counter=>40
Clc1ccc(Nc2nc3ccccc3n3nnnc23)cc1	·	-2.0	-3.0	0.5	13.2	32.8*	17.8*
CCOc1ccc2oc(C(=O)O)c(C)c2c1	2.9	-0.3	-0.4	-2.1	-0.4	-2.1	·
N#CCc1ccc(NC(=O)c2ccc(S(=O)(=O)N3CCOCC3)cc2)cc1	·	0.5	-0.4	-2.8	-15.2	1.7	·
CCCn1c(N)c(C(=O)CSc2nc3ccccc3c(=O)n2Cc2ccccc2)c(=O)[nH]c1=O	2.4	6.5	0.7	-4.8	-1.0	73.8*	61.4*
Cc1cc(NC(=O)CSc2nc3ccccc3c(=O)n2-c2ccccc2)no1	-6.3	-0.8	0.6	-2.6	-8.9	27.0*	6.3
O=C(OC(C(=O)Nc1ccc(Cl)c(C(F)(F)F)c1)c1ccccc1)C1=COCCO1 (stereo unspecified)	-45.9	-1.4	1.9	-2.7	11.6	-6.4	·
COC(=O)/C(=C\c1ccc([N+](=O)[O-])o1)NC(=O)c1ccccc1	-37.3	-2.9	-2.9	-4.2	49.2	0.8	·

Assay outcomes as filed in PubChem.
